From PMC8114230 (Inorganic chemistry, 2020)
“And” between values parts separate entries of the source, which are not always exact repeats. Identical values can stand only once. “Also recorded” adds a separate entry of the source. Like-named read-outs stand apart in the source and are kept apart here. Marks after values point to notes of the source that are not given here.

Key:
[1] = Cyclic voltammetry in acetonitrile; type: physicochemical; conditions: 0.10 M TBAP, irreversible reduction peak
[2] = Luminescence lifetime measurements in PBS; type: physicochemical; conditions: for luminescence lifetime τN2: nitrogen-saturated PBS (pH 7.4); for luminescence lifetime τ: air-equilibrated PBS, 10 μM
How it was run: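 Test compound was measured at 10 μM in PBS. Time-resolved photon counts were collected in 40 ns bins and fitted to a standard exponential decay. For deoxygenated samples, nitrogen was bubbled through the PBS solution for 20 min before measurement.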

HeLa cells [3] = test: Intracellular luminescence by confocal fluorescence microscopy; type: cell-based; conditions: 10 μM, 2 h
How it was run: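 HeLa cells were kept in DMEM with 10% FBS at 37 °C and 5% CO2. 1 × 10^5 cells were seeded on glass-bottom dishes, and after 24 h they were exposed to the test compound (10 μM in DMEM) for 2 h. Cells were then washed with PBS and imaged in HEPES imaging buffer, pH 7.4. Confocal excitation was 405 nm with 410–550 nm emission. Corrected total cell fluorescence was averaged over at least ten cells.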

HeLa cells [4] = test: Thioflavin T; type: cell-based; conditions: 10 μM, 30 min post-treatment
How it was run: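 About 1 × 10^5 HeLa cells were seeded on glass-bottom dishes. After 24 h they were loaded with 5 μM ThT for 2 h, washed, and given fresh medium. Test compound (10 μM) was added in imaging buffer. Confocal images were taken at 0 and 30 min (ex 405 nm, em 410–550 nm). Corrected total cell fluorescence was computed as integrated density minus cell area × mean background.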

HeLa cells [5] = test: Puromycin incorporation assay; type: cell-based; conditions: 10 μM, 2 h, then puromycin
How it was run: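 HeLa cells were exposed for 2 h to 10 μM test compound or DMSO vehicle. Puromycin (10 μM) was then added, and cells were harvested 10 min later. Lysis was in TBS/1% Triton X-100. Samples were run on SDS-PAGE and blotted to PVDF, with blocking in 5% milk/0.1% Tween-20. Anti-puromycin was applied overnight at 4 °C, then HRP secondary 1 h at room temperature. Detection was by ECL, normalised to β-actin.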

CHOP = CHOP expression Western blot; type: cell-based; conditions: HeLa cells, 10 μM, 24 h
How it was run: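 HeLa cells were exposed for 24 h to 10 μM test compound or DMSO vehicle. Lysis was in TBS (pH 7.5) with 1% Triton X-100, DNase and protease inhibitors, on ice 30 min. Samples were run on SDS-PAGE and blotted to PVDF. Blocking was 5% BSA/0.1% Tween-20. Anti-CHOP was applied overnight at 4 °C, then HRP secondary 1 h at room temperature. Detection was by ECL, with β-actin as loading control.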

Biodistribution in mice = type: in vivo; conditions: BALB/c mice
How it was run: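 Female BALB/c mice, 6 weeks old, received a 99mTc tricarbonyl isonitrile analogue (51–104 μCi) with the Re test compound (0.2 μmol; 10 μmol/kg) together through a tail vein catheter in 10% EtOH/saline. Animals were killed at 1, 2 and 4 h, and blood (cardiac puncture), organs, muscle, femur and urine were collected. For Re, tissues were digested in nitric acid for 20 h at 25 °C and measured by ICP-OES with a 20 ppm Tb internal standard. Results were expressed as %ID/g.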

[6] = tested on: A2780 ovarian cancer xenografts; test: In vivo tumor growth inhibition, A2780 ovarian cancer xenografts; set-up: species or system NSG mice
How it was run: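 NSG mice, about 7 weeks old, received A2780 tumour fragments from propagation mice implanted subcutaneously in the left flank. Groups of at least five were treated once tumours exceeded 100 mm3. Dosing was tail-vein injection twice weekly with vehicle (20% DMSO/PBS) or 5, 10 or 20 mg/kg test compound. Body weight and caliper tumour volume were tracked blinded over 27 days. Endpoints were a dimension >30 mm or burden […]; survival was compared with vehicle.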

Maximum tolerated dose = type: in vivo; conditions: injections in mice
[7] = Solubility in water or PBS; type: physicochemical
HeLa cells [8] = conditions: MTT assay; cited from earlier work
[9] = PBS pH 7.4; cited from earlier work
[10] = air-equilibrated PBS; cited from earlier work
[11] = a week in aqueous solution, even in the presence of glutathione; cited from earlier work
HeLa cells [12] = test: MTT cytotoxicity assay in HeLa cells; type: cell-based; conditions: 48 h incubation
How it was run: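 HeLa cells were grown in DMEM with 10% FBS at 37 °C, 5% CO2. Cells were seeded at 4000/well and rested 24 h, then medium was replaced with test-compound dilutions for 48 h. Stocks were in PBS or DMSO. MTT (1 mg/mL in DMEM) was added for 4 h. Formazan was dissolved in 8:1 DMSO/pH 10 glycine buffer and read at 570 nm. Viability was normalised to untreated wells: three independent experiments, six replicates per concentration.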

[13] = Emission spectra and emission quantum yield in PBS; type: physicochemical; conditions: PBS pH 7.4, ≤1% DMSO, air-equilibrated; for emission quantum yield Φ: relative to quinine sulfate
How it was run: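 Spectra were taken in PBS pH 7.4 with ≤1% DMSO. Quantum yield was set relative to quinine sulfate (Φ = 0.52, 0.5 M H2SO4), cross-checked against harmaline (Φ = 0.32, 0.05 M H2SO4). Excitation was 350 nm, keeping absorbance below 0.1. At least five concentrations of sample and standard were measured. Absorbance at 350 nm was plotted against integrated emission.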

HeLa cells [14] = test: Mitochondria morphology; type: cell-based; conditions: 10 μM, up to 30 min
How it was run: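 HeLa cells were loaded with MitoTracker Red FM and Hoechst 33342 for 30 min, then washed. At the microscope, test compound was added to 10 μM final in HEPES imaging buffer (pH 7.4). Confocal images were taken every 2 min up to 30 min: MitoTracker ex 561/em 630–700 nm, Hoechst ex 405/em 410–550 nm. Individual mitochondria were counted in ImageJ at 0, 14 and 30 min, alongside untreated cells.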

[15] = tail vein injection, 0.2 μmol Re / ~100 μCi 99mTc

Row | Compound | Epc [1] | luminescence lifetime τN2 [2] | increase in ThT fluorescence (HeLa cells [4]) | inhibition of protein synthesis (puromycin incorporation) (HeLa cells [5]) | CHOP expression (CHOP) | IC50 (HeLa cells [12]) | emission maximum λ [13] | emission quantum yield Φ [13] | luminescence lifetime τ [2] | also measured
1 | Cc1ccc2ccc3ccc(C)nc3c2n1.O=S(=O)([O-])C(F)(F)F.[C-]#[N+]c1ccc(C)cc1.[C-]#[O+].[C-]#[O+].[C-]#[O+].[Re+] [TRIP-1a, fac-[Re(CO)3(dmphen)(ptolICN)]OTf] | −1.25 V vs SCE | 3.5 μs | ≥ 2 fold | most efficient inhibition of protein synthesis | induce CHOP expression | – | – | – | – | intracellular localization pattern (HeLa cells [3]): primarily localized around the nucleus in a punctate pattern; rhenium content in blood, muscle and bone (Biodistribution in mice; ICP-OES): below detectable levels; heart and lung accumulation (Biodistribution in mice; [15]): accumulate in the heart and lungs; kidney uptake (Biodistribution in mice; [15]): large; liver uptake (Biodistribution in mice; [15]): moderate; spleen uptake (Biodistribution in mice; [15]): taken up to a much higher extent in this organ compared to TTIP; effect on tumor growth rate ([6]; 5 mg/kg i.v. twice weekly, 20% DMSO/PBS): no effect on tumor growth rate; effect on tumor growth rate ([6]; 10 mg/kg i.v. twice weekly, 20% DMSO/PBS): no effect on tumor growth rate; effect on tumor growth ([6]; 20 mg/kg i.v. twice weekly, 20% DMSO/PBS): inhibit tumor growth; also recorded: significantly inhibits tumor growth; prolongation of survival relative to the control group ([6]; 20 mg/kg twice weekly): 150%; average tumor volume relative to the vehicle-treated group ([6]; 20 mg/kg, days 10 to 20 after beginning treatment): less than half; side effects / body weight changes ([6]; highest concentrations of TRIP-1a, tumor-bearing NSG mice): minimal body weight changes; local reaction on administration ([6]; i.v. formulation in 20% DMSO/PBS): severe local inflammation; maximum tolerated dose, no obvious sign of distress (Maximum tolerated dose): ≥ 40 mg/kg; solubility [7]: up to 2 mM; IC50 (HeLa cells [8]): 1.4 ± 0.2 µM; emission maximum λ [9]: 505 nm; emission quantum yield Φ [9]: 3.1 ± 0.3%; luminescence lifetime τ [10]: 1.1^c μs; degradation in aqueous solution [11]: no measurable degradation
2 | Cc1ccc(N=[C]=[Re+]2(=[C]=O)(=[C]=O)(=[C]=O)[N]3C=CC=c4ccc5c(c43)[N]2C=CC=5)cc1.O=S(=O)([O-])C(F)(F)F [TRIP-2a, fac-[Re(CO)3(phen)(ptolICN)]OTf] | −1.18 V vs SCE | 10.9 μs | – | – | – | 5.8 ± 0.5 µM | 512 nm | 5.3 ± 0.4% | 1.8 μs | –
3 | O=S(=O)([O-])C(F)(F)F.[C-]#[N+]c1ccc(C)cc1.[C-]#[O+].[C-]#[O+].[C-]#[O+].[Re+].c1ccc(-c2ccccn2)nc1 [TRIP-3a, fac-[Re(CO)3(bpy)(ptolICN)]OTf] | −1.18 V vs SCE | 1.0 μs | – | not effective translation inhibitors | – | 27.5 ± 0.6 µM | 523 nm | 6.3 ± 0.2% | 0.7 μs | change in mitochondrial morphology (mitochondrial fission) (HeLa cells [14]): did not give rise to any changes in mitochondrial morphology
4 | N.N.[Cl][Pt][Cl] [cisplatin, reference compound] | – | – | – | – | – | – | – | – | – | IC50 (HeLa cells [8]): 6.6 ± 0.7 µM
5 | fac-[Re(CO)3(CF3bpy)(ptolICN)]OTf [TRIP-6a] | – | 0.1 μs | unable to change the ThT fluorescence levels relative to untreated cells | not effective translation inhibitors | except for the least cytotoxic compound TRIP-6a | 53 µM and 53.1 µM | 584 nm | 0.8% and 0.8 ± 0.1% | 0.1 μs | change in mitochondrial morphology (mitochondrial fission) (HeLa cells [14]): did not give rise to any changes in mitochondrial morphology
6 | fac-[Re(CO)3(dmbpy)(ptolICN)]OTf [TRIP-4a] | −1.30 V vs SCE | 1.3 μs | – | – | – | 7.6 ± 0.3 µM | 516 nm | 6.7 ± 0.1% | 0.8 μs | –
7 | fac-[Re(CO)3(dmobpy)(ptolICN)]OTf [TRIP-5a] | −1.33 V vs SCE | 0.7 μs | – | – | – | 8.4 ± 1.9 µM | 525 nm | 3.9 ± 0.3% | 0.4 μs | –
8 | fac-[Re(CO)3(tbutylbpy)(ptolICN)]OTf [TRIP-7a] | −1.30 V vs SCE | 1.6 μs | ≥ 2 fold | most efficient inhibition of protein synthesis | induce CHOP expression | 1.2 ± 0.5 µM | 518 nm | 7.7 ± 0.2% | 0.7 μs | intracellular localization pattern (HeLa cells [3]): distributed evenly throughout the cytoplasm
